Results taken from the RNAGym collection of RNA variant scans (doi:10.1038/s41586-018-0170-7).

B1: tRNA (parent)
chain: GUUCCGUUGGCGUAAUGGUAACGCGUCUCCCUCCUAAGGAGAAGACUGCGGGUUCGAGUCCCGUACGGAACG

Variants of: B1
Assay: yeast fitness, log relative to wild type (ln ratio); higher = fitter; tRNA-Arg(CCU), competitive growth, 37 C, 1 M NaCl
Outline: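 Fitness is the natural log of each genotype's generations divided by the wild type's. Generations were derived as OD-scaled log2 output/input frequency from 125 bp paired-end Illumina counts, weighting replicates by inverse variance. Pools of the tRNA-Arg(CCU) variant library, on a HIS3 centromeric plasmid in BY4742 lacking the chromosomal gene, grew ~6.5 generations (~26.5 h) in SC-HIS 1M NaCl at 37 °C after 4 generations in SC-HIS at 30 °C.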

Variant | yeast fitness (ln)
GGUCCAUUGGCGUAAUGGUAACGCGUCUCCCUCCUAAGGAGACGAUUGCGGGUUCGAGUCCCGUAAGGGUCG [U2G G6A A43C C46U C66A A69G A70U] | -0.0569
AGUCCGUUGGCGUAAUGGUAACGCGUCUCCCUCCUAAGGAGAAGACUGCGGGUUCGAGUCCCGUAAGGAUCG [G1A U2G C66A A70U] | -0.0922
GCUCCGUUGGCGUAAUGGUAACGCGUUUCCCUCCUAAGGAGACGACUGCGGGUUCGAGUCCCGUACGGAAUG [U2C C27U A43C C71U] | -0.0796
GCUCCGUUGGCGUAAUGGUAACGCGUUUCCCUCCUAAGGAGACGAUUGCGGGUUCGAGUCCCGUAUGGAAUG [U2C C27U A43C C46U C66U C71U] | -0.174
AUUCCAUUGGCGUAAUGGUAACGCGUCUCCCUCCUAAGGAGAAGACUGCGGGUUCGAGUCCCGUAUGGAACG [G1A G6A C66U] | -0.113
ACUCCGUUGGCGUAAUGGUAACGCGUUUCCCUCCUAAGGAGAAGAUUGCGGGUUCGAGUCCCGUACGGGAUG [G1A U2C C27U C46U A69G C71U] | -0.192
ACUCCAUUGGCGUAAUGGUAACGCGUCUCCCUCCUAAGGAGAAGACUGCGGGUUCGAGUCCCGUACGGGUUG [G1A U2C G6A A69G A70U C71U] | -0.281
GUUCCUUUGGCGUAAUGGUAACGCGUUUCCCUCCUAAGGAGAAGAUUGCGGGUUCGAGUCCCGUACGGGGUG [G6U C27U C46U A69G A70G C71U] | -0.342
GUUCCUUUGGCGUAAUGGUAACGCGUCUCCCUCCUAAGGAGACGAUUGCGGGUUCGAGUCCCGUACGGGAUG [G6U A43C C46U A69G C71U] | -0.234
AGUCCGUUGGCGUAAUGGUAACGCGUCUCCCUCCUAAGGAGACGACUGCGGGUUCGAGUCCCGUAUGGAACG [G1A U2G A43C C66U] | -0.246
GGUCCUUUGGCGUAAUGGUAACGCGUCUCCCUCCUAAGGAGAAGAUUGCGGGUUCGAGUCCCGUAAGGAUUG [U2G G6U C46U C66A A70U C71U] | -0.0156
GUUCCUUUGGCGUAAUGGUAACGCGUCUCCCUCCUAAGGAGACGACUGCGGGUUCGAGUCCCGUAUGGGUCG [G6U A43C C66U A69G A70U] | -0.356
GGUCCAUUGGCGUAAUGGUAACGCGUUUCCCUCCUAAGGAGAAGAUUGCGGGUUCGAGUCCCGUAUGGGGCG [U2G G6A C27U C46U C66U A69G A70G] | -0.199
GUUCCGUUGGCGUAAUGGUAACGCGUUUCCCUCCUAAGGAGACGACUGCGGGUUCGAGUCCCGUAAGGAGUG [C27U A43C C66A A70G C71U] | -0.234
GGUCCUUUGGCGUAAUGGUAACGCGUCUCCCUCCUAAGGAGAAGAUUGCGGGUUCGAGUCCCGUACGGGGCG [U2G G6U C46U A69G A70G] | -0.109
AGUCCUUUGGCGUAAUGGUAACGCGUCUCCCUCCUAAGGAGAAGACUGCGGGUUCGAGUCCCGUACGGGUCG [G1A U2G G6U A69G A70U] | -0.278
ACUCCUUUGGCGUAAUGGUAACGCGUUUCCCUCCUAAGGAGAAGACUGCGGGUUCGAGUCCCGUACGGGUUG [G1A U2C G6U C27U A69G A70U C71U] | -0.467
AGUCCGUUGGCGUAAUGGUAACGCGUUUCCCUCCUAAGGAGAAGACUGCGGGUUCGAGUCCCGUACGGAGUG [G1A U2G C27U A70G C71U] | -0.371
ACUCCUUUGGCGUAAUGGUAACGCGUUUCCCUCCUAAGGAGAAGAUUGCGGGUUCGAGUCCCGUAAGGGUCG [G1A U2C G6U C27U C46U C66A A69G A70U] | -0.116

Variant | yeast fitness (ln)
GGUCCGUUGGCGUAAUGGUAACGCGUUUCCCUCCUAAGGAGAAGACUGCGGGUUCGAGUCCCGUAAGGGUCG [U2G C27U C66A A69G A70U] | -0.155
ACUCCAUUGGCGUAAUGGUAACGCGUUUCCCUCCUAAGGAGACGAUUGCGGGUUCGAGUCCCGUACGGGGUG [G1A U2C G6A C27U A43C C46U A69G A70G C71U] | -0.0929
AUUCCUUUGGCGUAAUGGUAACGCGUCUCCCUCCUAAGGAGACGACUGCGGGUUCGAGUCCCGUAAGGAAUG [G1A G6U A43C C66A C71U] | -0.0965
GCUCCUUUGGCGUAAUGGUAACGCGUUUCCCUCCUAAGGAGACGAUUGCGGGUUCGAGUCCCGUAUGGAGCG [U2C G6U C27U A43C C46U C66U A70G] | -0.304
GGUCCUUUGGCGUAAUGGUAACGCGUUUCCCUCCUAAGGAGAAGAUUGCGGGUUCGAGUCCCGUAUGGGGCG [U2G G6U C27U C46U C66U A69G A70G] | -0.277
GCUCCUUUGGCGUAAUGGUAACGCGUCUCCCUCCUAAGGAGACGACUGCGGGUUCGAGUCCCGUACGGGAUG [U2C G6U A43C A69G C71U] | -0.255
ACUCCGUUGGCGUAAUGGUAACGCGUCUCCCUCCUAAGGAGAAGAUUGCGGGUUCGAGUCCCGUAUGGAGCG [G1A U2C C46U C66U A70G] | -0.129
GCUCCUUUGGCGUAAUGGUAACGCGUCUCCCUCCUAAGGAGACGAUUGCGGGUUCGAGUCCCGUACGGGGCG [U2C G6U A43C C46U A69G A70G] | -0.3
GUUCCAUUGGCGUAAUGGUAACGCGUCUCCCUCCUAAGGAGAAGAUUGCGGGUUCGAGUCCCGUAAGGAAUG [G6A C46U C66A C71U] | -0.349
AGUCCGUUGGCGUAAUGGUAACGCGUCUCCCUCCUAAGGAGAAGACUGCGGGUUCGAGUCCCGUAUGGAUCG [G1A U2G C66U A70U] | -0.131
GCUCCGUUGGCGUAAUGGUAACGCGUCUCCCUCCUAAGGAGACGACUGCGGGUUCGAGUCCCGUAUGGAUCG [U2C A43C C66U A70U] | -0.0776
ACUCCAUUGGCGUAAUGGUAACGCGUCUCCCUCCUAAGGAGACGAUUGCGGGUUCGAGUCCCGUAUGGAUCG [G1A U2C G6A A43C C46U C66U A70U] | -0.0467
GCUCCUUUGGCGUAAUGGUAACGCGUCUCCCUCCUAAGGAGACGACUGCGGGUUCGAGUCCCGUACGGGUUG [U2C G6U A43C A69G A70U C71U] | -0.4
GUUCCGUUGGCGUAAUGGUAACGCGUUUCCCUCCUAAGGAGACGAUUGCGGGUUCGAGUCCCGUAAGGAUCG [C27U A43C C46U C66A A70U] | -0.0585
AUUCCUUUGGCGUAAUGGUAACGCGUUUCCCUCCUAAGGAGACGACUGCGGGUUCGAGUCCCGUAUGGAAUG [G1A G6U C27U A43C C66U C71U] | -0.403
AUUCCGUUGGCGUAAUGGUAACGCGUUUCCCUCCUAAGGAGAAGACUGCGGGUUCGAGUCCCGUAAGGAUCG [G1A C27U C66A A70U] | -0.132
GUUCCGUUGGCGUAAUGGUAACGCGUCUCCCUCCUAAGGAGAAGACUGCGGGUUCGAGUCCCGUAUGGAUCG [C66U A70U] | -0.0848
GCUCCUUUGGCGUAAUGGUAACGCGUUUCCCUCCUAAGGAGACGAUUGCGGGUUCGAGUCCCGUAUGGGUCG [U2C G6U C27U A43C C46U C66U A69G A70U] | -0.3
AUUCCGUUGGCGUAAUGGUAACGCGUCUCCCUCCUAAGGAGACGAUUGCGGGUUCGAGUCCCGUAUGGAUCG [G1A A43C C46U C66U A70U] | -0.124
